Converted amounts (≈) assume the structure as drawn.
Key:
Format in all cases: functional
[1] = test system: Staphylococcus aureus; test: Antibacterial activity against vancomycin/methicillin-susceptible Staphylococcus aureus Newman […] after 24 hrs by broth microdilution method
How it was run: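 Broth microdilution in cation-adjusted Mueller-Hinton II broth. […] Each well received ~10^5 CFU of exponential-phase bacteria and was incubated at 37 °C for 24 h. MIC was taken as the lowest concentration giving complete growth inhibition, interpreted per CLSI.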

[2] = test system: Staphylococcus aureus; test: Antibacterial activity against healthcare-associated methicillin-resistant/vancomycin-intermediate Staphylococcus aureus Mu50 after 24 hrs by broth microdilution method; settings: Mu50, 24 h
How it was run: (§1)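 Broth microdilution in cation-adjusted Mueller-Hinton II broth. DMSO stocks were diluted in broth and twofold serially from 128 to 0.0625 μg/mL or lower. Each well was inoculated with ~10^5 CFU of exponential-phase bacteria and incubated at 37 °C for 24 h. MIC was the lowest concentration giving complete growth inhibition, read per CLSI. Growth controls contained broth plus DMSO.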

[3] = test system: Enterococcus faecium; test: Antibacterial activity against glycopeptide-resistant Enterococcus faecium Efm-HS-0649 vanA after 24 hrs by broth microdilution method; settings: Efm-HS-0649, 24 h; how it was run: as §1
[4] = test system: Enterococcus faecium; test: Antibacterial activity against glycopeptide-resistant Enterococcus faecium Efm-HS-06188 vanA after 24 hrs by broth microdilution method; settings: Efm-HS-06188, 24 h; how it was run: as §1
[5] = test system: Enterococcus faecium; test: Antibacterial activity against glycopeptide-resistant Enterococcus faecium Efm-HS-0847 vanM after 24 hrs by broth microdilution method; settings: Efm-HS-0847, 24 h; how it was run: as §1
[6] = test system: Enterococcus faecium; test: Antibacterial activity against glycopeptide-resistant Enterococcus faecium Efm-HS-08257 vanM after 24 hrs by broth microdilution method; settings: Efm-HS-08257, 24 h; how it was run: as §1
[7] = test system: Enterococcus faecium; test: Antibacterial activity against glycopeptide-resistant Enterococcus faecium Efm-HS-vb01 vanB after 24 hrs by broth microdilution method; settings: Efm-HS-vb01, 24 h; how it was run: as §1

SMILES | MIC90 [1] [µg/mL] | MIC90 [2] [µg/mL] | MIC [3] [µg/mL] | MIC [4] [µg/mL] | MIC [5] [µg/mL] | MIC [6] [µg/mL] | MIC [7] [µg/mL]
CN[C@H](CC(C)C)C(=O)N[C@H]1C(=O)N[C@@H](CC(N)=O)C(=O)N[C@H]2C(=O)N[C@H]3C(=O)N[C@H](C(=O)N[C@H](C(=O)O)c4cc(O)c(CNCCO)c(O)c4-c4cc3ccc4O)[C@H](O)c3ccc(c(Cl)c3)Oc3cc2cc(c3O[C@@H]2O[C@H](CO)[C@@H](O)[C@H](O)[C@H]2O[C@H]2C[C@](C)(NCc3ccc(OCc4cccc(-c5ccccc5)c4C)c(Cl)c3)[C@H](O)[C@H](C)O2)Oc2ccc(cc2Cl)[C@H]1O | 0.12 (≈ 0.0651 µM) | 0.5 (≈ 0.271 µM) | 1 (≈ 0.543 µM) | 0.5 (≈ 0.271 µM) | 2 (≈ 1.09 µM) | 1 (≈ 0.543 µM) | 1 (≈ 0.543 µM)
CN[C@H](CC(C)C)C(=O)N[C@H]1C(=O)N[C@@H](CC(N)=O)C(=O)N[C@H]2C(=O)N[C@H]3C(=O)N[C@H](C(=O)N[C@H](C(=O)O)c4cc(O)c(CNCCO)c(O)c4-c4cc3ccc4O)[C@H](O)c3ccc(c(Cl)c3)Oc3cc2cc(c3O[C@@H]2O[C@H](CO)[C@@H](O)[C@H](O)[C@H]2O[C@H]2C[C@](C)(NCc3ccc(-c4ccc(Cl)cc4)cc3)[C@H](O)[C@H](C)O2)Oc2ccc(cc2Cl)[C@H]1O | 0.03 (≈ 0.0174 µM) | 0.12 (≈ 0.0696 µM) | 2 (≈ 1.16 µM) | 1 (≈ 0.58 µM) | 4 (≈ 2.32 µM) | 2 (≈ 1.16 µM) | ≤ 0.06
CCCCCCCCCCNCCN[C@@]1(C)C[C@H](O[C@H]2[C@H](Oc3c4cc5cc3Oc3ccc(cc3Cl)[C@@H](O)[C@@H](NC(=O)[C@@H](CC(C)C)NC)C(=O)N[C@@H](CC(N)=O)C(=O)N[C@H]5C(=O)N[C@H]3C(=O)N[C@H](C(=O)N[C@H](C(=O)O)c5cc(O)c(CN[C@@H]6C(O)O[C@H](CO)[C@@H](O)[C@@H]6O)c(O)c5-c5cc3ccc5O)[C@H](O)c3ccc(c(Cl)c3)O4)O[C@H](CO)[C@@H](O)[C@@H]2O)O[C@@H](C)[C@H]1O (some centres not stated) | 8 (≈ 4.39 µM) | 32 (≈ 17.5 µM) | 64 (≈ 35.1 µM) | 64 (≈ 35.1 µM) | 32 (≈ 17.5 µM) | 8 (≈ 4.39 µM) | 16 (≈ 8.77 µM)
CCCCCCCCCCNCCN[C@@]1(C)C[C@H](O[C@H]2[C@H](Oc3c4cc5cc3Oc3ccc(cc3Cl)[C@@H](O)[C@@H](NC(=O)[C@@H](CC(C)C)NC)C(=O)N[C@@H](CC(N)=O)C(=O)N[C@H]5C(=O)N[C@H]3C(=O)N[C@H](C(=O)N[C@H](C(=O)O)c5cc(O)c(CN[C@H]6C(O)O[C@H](CO)[C@H](O)[C@@H]6O)c(O)c5-c5cc3ccc5O)[C@H](O)c3ccc(c(Cl)c3)O4)O[C@H](CO)[C@@H](O)[C@@H]2O)O[C@@H](C)[C@H]1O (some centres not stated) | 0.12 (≈ 0.0658 µM) | 0.5 (≈ 0.274 µM) | 16 (≈ 8.77 µM) | 8 (≈ 4.39 µM) | 8 (≈ 4.39 µM) | 8 (≈ 4.39 µM) | 1 (≈ 0.548 µM)
CCCCCCCCCCNCCN[C@@]1(C)C[C@H](O[C@H]2[C@H](Oc3c4cc5cc3Oc3ccc(cc3Cl)[C@@H](O)[C@@H](NC(=O)[C@@H](CC(C)C)NC)C(=O)N[C@@H](CC(N)=O)C(=O)N[C@H]5C(=O)N[C@H]3C(=O)N[C@H](C(=O)N[C@H](C(=O)O)c5cc(O)c(CN[C@H]6C(O)O[C@H](CO)[C@@H](O)[C@@H]6O)c(O)c5-c5cc3ccc5O)[C@H](O)c3ccc(c(Cl)c3)O4)O[C@H](CO)[C@@H](O)[C@@H]2O)O[C@@H](C)[C@H]1O (some centres not stated) | 4 (≈ 2.19 µM) | 8 (≈ 4.39 µM) | 64 (≈ 35.1 µM) | 64 (≈ 35.1 µM) | 32 (≈ 17.5 µM) | 8 (≈ 4.39 µM) | 16 (≈ 8.77 µM)
CN[C@H](CC(C)C)C(=O)N[C@H]1C(=O)N[C@@H](CC(N)=O)C(=O)N[C@H]2C(=O)N[C@H]3C(=O)N[C@H](C(=O)N[C@H](C(=O)O)c4cc(O)c(CNCCCNC(=O)[C@H](O)[C@@H](O)[C@H](O)[C@H](O)CO)c(O)c4-c4cc3ccc4O)[C@H](O)c3ccc(c(Cl)c3)Oc3cc2cc(c3O[C@@H]2O[C@H](CO)[C@@H](O)[C@H](O)[C@H]2O[C@H]2C[C@](C)(NCc3ccc(-c4ccc(Cl)cc4)cc3)[C@H](O)[C@H](C)O2)Oc2ccc(cc2Cl)[C@H]1O | 0.06 (≈ 0.0313 µM) | 0.12 (≈ 0.0627 µM) | 4 (≈ 2.09 µM) | 1 (≈ 0.522 µM) | 16 (≈ 8.36 µM) | 8 (≈ 4.18 µM) | 1 (≈ 0.522 µM)
